Measurements published in BindingDB's records for doi:10.1021/jm030056e (Glaxosmithkline, 2003).

Experiments:
[1] = target: cGMP-specific 3',5'-cyclic phosphodiesterase (Bos taurus, UniProt Q28156); test: Inhibitory activity against bovine PDE5 (phosphodiesterase-5).
Phosphodiesterase = Phosphodiesterase (Bos taurus, UniProt E1BN64); test: Inhibition of bovine aorta PDE3 (phosphodiesterase 3)
How it was run: (§1)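 Incubated 30 min at 30 °C under initial-velocity conditions (≤10-15% hydrolysis). Product separated on QAE Sephadex and counted by scintillation; final DMSO 2%.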

[2] = target: cGMP-dependent 3',5'-cyclic phosphodiesterase (Homo sapiens, UniProt O00408); test: Inhibition of human recombinant PDE2 (phosphodiesterase 2); how it was run: as §1
Sequence of cGMP-dependent 3',5'-cyclic phosphodiesterase (O00408 whole entry): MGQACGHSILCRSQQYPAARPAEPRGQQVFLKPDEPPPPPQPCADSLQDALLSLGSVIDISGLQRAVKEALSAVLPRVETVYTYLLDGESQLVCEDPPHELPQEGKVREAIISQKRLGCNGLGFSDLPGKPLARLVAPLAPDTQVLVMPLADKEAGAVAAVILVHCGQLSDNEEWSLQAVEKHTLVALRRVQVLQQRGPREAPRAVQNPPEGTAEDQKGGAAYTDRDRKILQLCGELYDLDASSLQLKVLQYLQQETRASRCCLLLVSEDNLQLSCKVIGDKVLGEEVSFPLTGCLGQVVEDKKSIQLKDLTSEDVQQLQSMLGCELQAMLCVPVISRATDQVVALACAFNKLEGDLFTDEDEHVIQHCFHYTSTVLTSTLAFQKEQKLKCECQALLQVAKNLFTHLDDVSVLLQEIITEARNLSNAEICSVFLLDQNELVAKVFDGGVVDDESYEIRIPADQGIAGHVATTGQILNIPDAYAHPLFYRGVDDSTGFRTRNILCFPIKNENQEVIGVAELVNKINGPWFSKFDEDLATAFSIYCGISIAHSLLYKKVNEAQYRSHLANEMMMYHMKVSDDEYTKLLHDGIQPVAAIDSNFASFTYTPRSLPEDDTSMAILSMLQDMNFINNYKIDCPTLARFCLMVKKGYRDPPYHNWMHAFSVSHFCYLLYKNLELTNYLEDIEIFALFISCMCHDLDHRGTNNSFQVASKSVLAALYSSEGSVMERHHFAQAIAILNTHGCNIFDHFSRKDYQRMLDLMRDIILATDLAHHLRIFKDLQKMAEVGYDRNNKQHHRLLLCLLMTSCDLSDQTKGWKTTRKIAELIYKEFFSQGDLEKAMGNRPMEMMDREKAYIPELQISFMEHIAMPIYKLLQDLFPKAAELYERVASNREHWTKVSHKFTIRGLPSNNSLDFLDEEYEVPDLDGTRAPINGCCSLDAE

Sequence of Phosphodiesterase (E1BN64 whole entry): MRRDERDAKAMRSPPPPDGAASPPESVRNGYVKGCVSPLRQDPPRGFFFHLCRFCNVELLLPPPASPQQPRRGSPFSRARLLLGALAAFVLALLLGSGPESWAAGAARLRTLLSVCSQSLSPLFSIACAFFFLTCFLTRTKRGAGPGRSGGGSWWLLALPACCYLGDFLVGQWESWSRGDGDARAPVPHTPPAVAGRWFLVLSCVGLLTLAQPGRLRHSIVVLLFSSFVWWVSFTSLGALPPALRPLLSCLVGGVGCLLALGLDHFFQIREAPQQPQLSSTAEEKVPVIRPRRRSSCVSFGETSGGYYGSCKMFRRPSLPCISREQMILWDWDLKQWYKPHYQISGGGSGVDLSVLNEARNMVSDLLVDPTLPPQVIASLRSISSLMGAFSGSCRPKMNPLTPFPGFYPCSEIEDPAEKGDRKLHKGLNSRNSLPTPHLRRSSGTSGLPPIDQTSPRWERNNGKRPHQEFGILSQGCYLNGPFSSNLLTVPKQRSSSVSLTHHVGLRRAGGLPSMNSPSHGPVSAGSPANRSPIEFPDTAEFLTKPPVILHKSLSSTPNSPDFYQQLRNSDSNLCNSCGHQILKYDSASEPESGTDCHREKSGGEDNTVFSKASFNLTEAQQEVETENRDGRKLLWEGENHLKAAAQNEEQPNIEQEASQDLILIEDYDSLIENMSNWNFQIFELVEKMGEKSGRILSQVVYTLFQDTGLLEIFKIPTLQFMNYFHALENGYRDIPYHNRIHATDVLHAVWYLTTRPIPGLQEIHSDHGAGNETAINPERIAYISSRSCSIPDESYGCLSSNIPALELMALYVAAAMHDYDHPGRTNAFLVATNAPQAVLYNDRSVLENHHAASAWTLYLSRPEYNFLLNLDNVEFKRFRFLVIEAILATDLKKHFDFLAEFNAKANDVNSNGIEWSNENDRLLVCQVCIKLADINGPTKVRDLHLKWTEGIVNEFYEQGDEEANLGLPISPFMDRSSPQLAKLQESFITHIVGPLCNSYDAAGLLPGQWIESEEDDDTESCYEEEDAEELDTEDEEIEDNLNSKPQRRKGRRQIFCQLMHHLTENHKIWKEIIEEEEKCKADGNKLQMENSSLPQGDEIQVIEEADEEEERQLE

| Structure (SMILES) | IC50 [1] [µM] | IC50 (Phosphodiesterase) [µM] | IC50 [2] [µM] |
| --- | --- | --- | --- |
| COc1ccc([C@H]2c3[nH]c4ccccc4c3Cc3c(O)n(CCN4CCCC4)c(=O)n32)cc1 | 0.1 | – | – |
| COc1ccc([C@@H]2c3[nH]c4ccccc4c3Cc3c(O)n(Cc4ccccc4)c(=O)n32)cc1 [(3aR,10R)-2-Benzyl-10-(4-methoxy-phenyl)-3a,4,9,10-tetrahydro-2,9,10a-triaza-cyclopenta[b]fluorene-1,3-dione] | – | > 10 | > 10 |
| COc1ccc([C@H]2c3[nH]c4ccccc4c3Cc3c(O)n(CCN(C)C)c(=O)n32)cc1 [(3aR,10S)-2-(2-Dimethylamino-ethyl)-10-(4-methoxy-phenyl)-3a,4,9,10-tetrahydro-2,9,10a-triaza-cyclopenta[b]fluorene-1,3-dione] | 0.03 | – | – |
| CCCCn1c(O)c2n(c1=O)[C@@H](c1ccc(OC)cc1)c1[nH]c3ccccc3c1C2 [(3aR,10S)-2-Butyl-10-(4-methoxy-phenyl)-3a,4,9,10-tetrahydro-2,9,10a-triaza-cyclopenta[b]fluorene-1,3-dione] | – | > 10 | > 10 |
| CCCCn1c(O)c2n(c1=O)[C@H](c1ccncc1)c1[nH]c3ccccc3c1C2 [Cis-2-Butyl-10-pyridin-4-yl-3a,4,9,10-tetrahydro-2,9,10a-triaza-cyclopenta[b]fluorene-1,3-dione] | 0.3 | – | – |

Next, values leading:

| IC50 [1] [µM] | IC50 (Phosphodiesterase) [µM] | IC50 [2] [µM] | Structure (SMILES) |
| --- | --- | --- | --- |
| – | > 10 | > 10 | CCCCn1c(O)c2n(c1=O)[C@H](c1ccc(OC)cc1)c1[nH]c3ccccc3c1C2 [(3aR,10R)-2-Butyl-10-(4-methoxy-phenyl)-3a,4,9,10-tetrahydro-2,9,10a-triaza-cyclopenta[b]fluorene-1,3-dione] |
| 0.1 | – | – | CCCCn1c(O)c2n(c1=O)[C@H](c1ccoc1)c1[nH]c3ccccc3c1C2 [(3aR,10R)-2-Butyl-10-furan-3-yl-3a,4,9,10-tetrahydro-2,9,10a-triaza-cyclopenta[b]fluorene-1,3-dione] |
| 0.007 | – | > 10 | COc1ccc([C@@H]2c3[nH]c4ccccc4c3Cc3c(O)n(C4CCCCC4)c(=O)n32)cc1 [(3aR,10R)-2-Cyclohexyl-10-(4-methoxy-phenyl)-3a,4,9,10-tetrahydro-2,9,10a-triaza-cyclopenta[b]fluorene-1,3-dione] |
| 0.02 | – | – | COc1ccc([C@H]2c3[nH]c4ccccc4c3Cc3c(O)n(Cc4cccnc4)c(=O)n32)cc1 [(3aR,10S)-10-(4-Methoxy-phenyl)-2-pyridin-3-ylmethyl-3a,4,9,10-tetrahydro-2,9,10a-triaza-cyclopenta[b]fluorene-1,3-dione] |
| 0.02 | – | – | COc1ccc([C@H]2c3[nH]c4ccccc4c3Cc3c(O)[nH]c(=O)n32)cc1 [(3aR,10S)-10-(4-Methoxy-phenyl)-3a,4,9,10-tetrahydro-2,9,10a-triaza-cyclopenta[b]fluorene-1,3-dione] |
| 0.03 | – | – | CCCCn1c(O)c2n(c1=O)[C@H](c1ccsc1)c1[nH]c3ccccc3c1C2 [Cis-2-Butyl-10-thiophen-3-yl-3a,4,9,10-tetrahydro-2,9,10a-triaza-cyclopenta[b]fluorene-1,3-dione] |
